Results taken from ChEMBL document CHEMBL1649480, “Farnesol-induced apoptosis in Candida albicans” (2009).
Calls of active or inactive are those of the source. The rule behind the calls is not given here.

How the values were obtained:
[1] = tested on: Candida albicans; assay: Induction of apoptosis in Candida albicans SC5314 at 200 uM after 24 hrs by TUNEL assay; assay type: functional
Method in brief: (§1)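 After 24 h in farnesol (40, 100, 200 μM), cells were PBS-washed, fixed in 4% paraformaldehyde (pH 7.4) 1 h at 20°C, and permeabilized 2 min on ice. They were labeled with 9:1 label:enzyme TUNEL mix 1 h at 37°C in the dark and examined by fluorescence microscopy at 515–565 nm. Flow cytometry counted % positive of 30,000 gated cells, gates set by no-enzyme and DNase-treated controls.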

[2] = tested on: Candida albicans; assay: Downregulation of ATP synthase subunit D expression in Candida albicans SC5314 at 200 uM after 24 hrs by MALDI-TOF MS; assay type: functional, organism-based
Method in brief: (§2)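 Overnight YNB-glucose SC5314 culture, PBS-washed, adjusted to OD600 0.1 and treated 24 h with 40 or 200 μM farnesol (methanol in controls). Proteomes were compared with untreated cells by 2D SDS-PAGE and MALDI-TOF MS, searched against NCBI nonredundant database. Spots were counted as changed at ≥1.5-fold in three independent experiments.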

[3] = tested on: Candida albicans; assay: Upregulation of Putative mitochondrial […] expression in Candida albicans SC5314 at 200 uM after 24 hrs by MALDI-TOF MS; assay type: functional, organism-based
Method in brief: (§3)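 SC5314 grown overnight at 30°C, 120 rpm, in yeast nitrogen base (pH 7.0) with 50 mM glucose. Cells were washed in PBS and adjusted to OD600 0.1, then treated 24 h with farnesol from a methanol dilution; controls received methanol. Proteomes of treated and untreated cells were compared by 2-D SDS-PAGE and MALDI-TOF MS, with ProFound searches of the NCBI nonredundant database. Spots changed at least 1.5-fold in three independent experiments were counted.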

[4] = tested on: Candida albicans; assay: Induction of apoptosis in Candida albicans SC5314 at 100 uM after 24 hrs by TUNEL assay; assay type: functional; method in brief: as §1
[5] = tested on: Candida albicans; assay: Downregulation of Putative stress response protein expression in Candida albicans SC5314 at 40 uM after 24 hrs by MALDI-TOF MS; assay type: functional, organism-based; method in brief: as §2
[6] = tested on: Candida albicans; assay: Upregulation of Putative Rho protein GDP dissociation factor expression in Candida albicans SC5314 at 200 uM after 24 hrs by MALDI-TOF MS; assay type: functional, organism-based; method in brief: as §3
[7] = tested on: Candida albicans; assay: Downregulation of Heat shock protein 60 expression in Candida albicans SC5314 at 200 uM after 24 hrs by MALDI-TOF MS; assay type: functional, organism-based; method in brief: as §2
[8] = tested on: Candida albicans; assay: Induction of apoptosis in Candida albicans SC5314 assessed as cell death level at 200 uM after 3 hrs by Fluorescence analysis; assay type: functional
Method in brief: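 Washed, OD600 0.1 SC5314 cells (overnight culture at 30°C in YNB pH 7.0 with 50 mM glucose) exposed 3 h to farnesol, with methanol vehicle and H2O2 controls. Stained 30 min in the dark with a mix of dichlorodihydrofluorescein diacetate, propidium iodide and calcofluor white, then PBS-washed. Confocal imaging; red propidium iodide-stained cells scored as a percentage of all cells.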

[9] = tested on: Candida albicans; assay: Induction of apoptosis in Candida albicans SC5314 assessed as activation of caspase activity at 100 uM after 3 hrs by Fluorescence analysis; assay type: functional
Method in brief: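 SC5314 grown overnight at 30°C (120 rpm) in yeast nitrogen base pH 7.0 with 50 mM glucose, PBS-washed, set to OD600 0.1, then exposed to farnesol (40, 100, 200 μM; methanol diluent). Active caspases detected in situ with a FLICA kit per the manufacturer; green cells imaged by confocal microscopy (Cy2/Cy3). Controls: methanol vehicle and hydrogen peroxide. Done on three or more occasions.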

[10] = tested on: Candida albicans; assay: Upregulation of Heat shock protein 70 expression in Candida albicans SC5314 at 40 uM after 24 hrs by MALDI-TOF MS; assay type: functional, organism-based; method in brief: as §2
[11] = tested on: Candida albicans; assay: Downregulation of Glyceraldehyde-3-phosphate dehydrogenase expression in Candida albicans SC5314 at 40 uM after 24 hrs by MALDI-TOF MS; assay type: functional, organism-based; method in brief: as §2
[12] = tested on: Candida albicans; assay: Upregulation of Acetyl-CoA hydrolase/transferase expression in Candida albicans SC5314 at 200 uM after 24 hrs by MALDI-TOF MS; assay type: functional, organism-based; method in brief: as §2
[13] = tested on: Candida albicans; assay: Induction of ROS accumulation in mitochondria of Candida albicans SC5314 after 3 hrs by Fluorescence analysis; assay type: functional, organism-based
Method in brief: (§4)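 Cells were exposed 3 h to 40, 100 or 200 μM farnesol, with methanol control and H2O2 positive control. Washed cells were stained 30 min in the dark with a mix of dichlorodihydrofluorescein diacetate, propidium iodide and calcofluor white, then washed and viewed by confocal microscopy. % green (ROS) cells of all cells was scored, with red (necrotic) cells scored separately.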

[14] = tested on: Candida albicans; assay: Upregulation of Coproporphyrinogen III oxidase expression in Candida albicans SC5314 at 200 uM after 24 hrs by MALDI-TOF MS; assay type: functional, organism-based; method in brief: as §2
[15] = tested on: Candida albicans; assay: Induction of ROS accumulation in mitochondria of Candida albicans SC5314 at 40 uM after 3 hrs by Fluorescence analysis; assay type: functional; method in brief: as §4
[16] = tested on: Candida albicans; assay: Downregulation of G-beta-like protein expression in Candida albicans SC5314 at 40 uM after 24 hrs by MALDI-TOF MS; assay type: functional, organism-based; method in brief: as §2
[17] = tested on: Candida albicans; assay: Increase in MCA1 expression in Candida albicans SC5314 at 5 mM after 4 hrs by quantitative PCR analysis
[18] = tested on: Candida albicans; assay: Antiproliferative activity against Candida albicans SC5314 assessed as cell killing after 24 hrs by MTS assay; assay type: functional
Method in brief: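 SC5314 grown overnight in YNB (pH 7.0) with 50 mM glucose at 30°C, 120 rpm, washed in PBS. Suspensions at 1 × 10⁷ cells/ml exposed to farnesol at final 0, 10, 40, 100, 200, 300 μM for 24 h at 30°C with shaking, with methanol vehicle controls. MTS reagent added for 4 h at 37°C, A490 read, and % killed cells calculated.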

[19] = tested on: Candida albicans; assay: Upregulation of Catalase A expression in Candida albicans SC5314 at 40 uM after 24 hrs by MALDI-TOF MS; assay type: functional, organism-based; method in brief: as §2
[20] = tested on: Candida albicans; assay: Induction of apoptosis in Candida albicans SC5314 assessed as mitochondrial degradation at 100 uM after 3 hrs by Fluorescence analysis; assay type: functional
Method in brief: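 Farnesol-exposed SC5314 (40, 100, 200 μM; methanol control, H2O2 positive control) stained with a MitoPT mitochondrial permeability transition dye per kit instructions. Cells imaged by confocal microscopy: red mitochondrial aggregates in healthy cells, dispersed green signal in apoptotic cells. Percentage of cells with degradation was recorded.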

[21] = tested on: Candida albicans; assay: Upregulation of Heat shock protein 90 expression in Candida albicans SC5314 at 200 uM after 24 hrs by MALDI-TOF MS; assay type: functional, organism-based; method in brief: as §2
[22] = tested on: Candida albicans; assay: Downregulation of carboxymethylenebutenolidase expression in Candida albicans SC5314 at 200 uM after 24 hrs by MALDI-TOF MS; assay type: functional, organism-based; method in brief: as §2
[23] = tested on: Candida albicans; assay: Upregulation of Mitochondrial 2-enoyl thioester reductase expression in Candida albicans SC5314 at 200 uM after 24 hrs by MALDI-TOF MS; assay type: functional, organism-based; method in brief: as §3
[24] = tested on: Candida albicans; assay: Downregulation of Translational elongation factor 1 expression in Candida albicans SC5314 at 40 uM after 24 hrs by MALDI-TOF MS; assay type: functional, organism-based; method in brief: as §2
[25] = tested on: Candida albicans; assay: Upregulation of Glutathione reductase expression in Candida albicans SC5314 at 200 uM after 24 hrs by MALDI-TOF MS; assay type: functional, organism-based; method in brief: as §2

Q: Which results are given for `CC(C)=CCC/C(C)=C/CC/C(C)=C/CO` [FARNESOL]?
A: Activity [1]: 14.5%; Activity [2]: Active; Activity [3]: Active; Activity [4]: 10.2%; Activity [5]: Active; Activity [6]: Active; Activity [7]: Active; Activity [8]: 35%; Activity [9]: 13%; Activity [10]: Active; Activity [11]: Active; Activity [12]: Active; Activity [13]: Active; Activity [14]: Active; Activity [15]: 26%; Activity [16]: Active; Activity [17]: Active; Activity [18]: 60%; Activity [19]: Active; Activity [20]: 93%; Activity [21]: Active; Activity [22]: Active; Activity [23]: Active; Activity [24]: Active; Activity [25]: Active
